The whole screen tested about 360,000 compounds, of which about 1,400 (0.39%) were called active. The sample as a whole holds a higher share of actives than the screen did. Unmarked numbers belong to inactive results.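 The calls were made as follows: active = pattern-corrected inhibition above about 35%, with an unprinted fluorescence ratio check between 0.5 and 1.5 (limit read from the data, passing the limit was not always enough); inactive = the rest.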
Molecular target: COP9 signalosome complex subunit 5 (Homo sapiens) (UniProt Q92905)
Experiment: CSN5 deneddylase inhibitors on cullin-RING ligase – biochemical, fluorescence polarization, uHTS, primary screen (AID 651999);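 also: 0% = enzyme with substrate and 100% = substrate without enzyme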
Details: Purified CSN, SCF-Nedd8-OG deneddylation, at 12.5 µM, stronger effect = higher value
Method in brief: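 Detection – fluorescence polarization · System – HEK293T-derived human Csn5 enzyme · Controls – substrate-only high control, full reaction low control · Timing – 90 min, room temperature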

Sequence of COP9 signalosome complex subunit 5 (Homo sapiens) (Q92905 whole entry, looked up, one chain of several): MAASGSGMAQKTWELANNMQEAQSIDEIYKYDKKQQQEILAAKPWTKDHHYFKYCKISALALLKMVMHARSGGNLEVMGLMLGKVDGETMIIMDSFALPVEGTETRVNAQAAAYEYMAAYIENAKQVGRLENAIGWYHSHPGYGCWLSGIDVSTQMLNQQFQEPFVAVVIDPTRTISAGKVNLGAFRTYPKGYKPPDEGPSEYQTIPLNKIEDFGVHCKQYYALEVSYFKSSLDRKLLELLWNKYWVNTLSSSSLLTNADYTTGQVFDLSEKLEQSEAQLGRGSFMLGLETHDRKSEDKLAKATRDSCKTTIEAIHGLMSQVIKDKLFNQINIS

| Compound | inhibition |
| --- | --- |
| CCOCCc1c(O)[nH]c(=S)[nH]c1=O | -1.36% |
| Cn1c(O)c(C=NCCN2CCNCC2)c(=O)n(C)c1=O | 2.48% |
| CCNc1nc2[nH]c(=O)c3c(c2s1)OC(N)=C(C#N)C3c1cccs1 (stereo not given) | 7.11% |
| O=C(CN1CCCC1=O)NCCc1ccccc1 | -4.34% |
| COc1ccc(NC(=O)N2Cc3ccccc3-n3nncc3C2)cc1 | 1.89% |
| COc1ccccc1N=Nc1c(O)[nH]c(=S)[nH]c1=O | 64.6% (active) |
| Cc1cccc(-n2c(O)c(/C=N/N3CCOCC3)c(=O)[nH]c2=S)c1 | -0.17% |
| CC(C)(C)c1ccc(CN2C(=O)CN=C(c3ccccc3)c3ccccc32)cc1 | -0.66% |
| CCN1CCN(c2nc3c(c(=O)[nH]2)CCC3)CC1 | 2.3% |
| COC(=O)C1=C(c2cc3ccccc3s2)C[C@@H]2CC[C@H]1N2C(=O)NC(C)C | 4.07% |
| O=C1CC(=O)N(Cc2ccccc2)C(=O)N1CCCCCCN1C(=O)CC(=O)N(Cc2ccccc2)C1=O | 81.1% (active) |
| C=CC12CN(C)[C@@H]3C4CO[C@H](C[C@H]41)[C@]1(C(=O)Nc4ccccc41)[C@@H]32 (stereo not given in full) | 6.32% |
| CC(=O)Nc1ccccc1C(=O)OCC(=O)c1cccc2ccccc12 | -2.94% |
| O=C1N=c2ccccc2=C/C1=C\c1c(O)[nH]c(=S)[nH]c1=O | 3.94% |
| COc1ccc(N2C(=O)/C(=C/c3ccco3)C(=O)NC2=S)cc1 | 39.6% (active) |
